ChEMBL document CHEMBL1914422, “Activation of the c-Jun N-terminal kinase/activating transcription factor 3 (ATF3) pathway characterizes effective arylated diazeniumdiolate-based nitric oxide-releasing anticancer prodrugs” (J Med Chem, 2011)
Activity calls are given as the source filed them. The rule behind the calls is not given here.

Key:
[1] = Chemical stability of the compound in aqueous phosphate buffered saline assessed as half life at pH 7.4 in presence of 4 mM glutathione; type: physicochemical; conditions: gsh
NCI-H2122 = experiment: Antiproliferative activity against human NCI-H2122 cells after 72 hrs by MTT assay; type: functional, cell-based; conditions: NCI-H2122, 72 h
How it was run: (§1)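 Compounds (10 mM DMSO stocks, final DMSO ≤0.1%) added at increasing concentrations in PBS, incubated 72 h at 37 °C. MTT read-out, six repeats per concentration, at least two independent experiments.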

NCI-H441 = experiment: Antiproliferative activity against human NCI-H441 cells after 72 hrs by MTT assay; type: functional, cell-based; conditions: NCI-H441, 72 h; how it was run: as §1
[2] = Antiproliferative activity against human NCI-H1373 cells after 72 hrs by MTT assay; type: functional, cell-based; conditions: NCI-H1373, 72 h; how it was run: as §1
[3] = Antiproliferative activity against human NCI-H1944 cells after 72 hrs by MTT assay; type: functional, cell-based; conditions: NCI-H1944, 72 h; how it was run: as §1
NCI-H1703 [4] = experiment: Antiproliferative activity against human NCI-H1703 cells after 72 hrs by MTT assay; type: functional, cell-based; conditions: NCI-H1703, 72 h; how it was run: as §1
[5] = Activation of JNK phosphorylation at Thr183 and Tyr185 in human NCI-H1703 cells at 1 uM within 30 mins by Western blot analysis; type: cell-based
[6] = Activation of JNK phosphorylation in human NCI-H1703 cells assessed as increase in ATF3 protein level at 1 uM within 2 hrs by Western blot analysis; type: cell-based
NCI-H1703 [7] = experiment: Antitumor activity against human NCI-H1703 cells xenografted in athymic NCr nu/nu Charles river mouse assessed as reduction of tumor growth at 8 umol/kg, iv administered 3 times a week for 3 weeks relative to vehicle treated control; type: functional, organism-based
How it was run: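 H1703 xenografts (5×10^6 cells s.c., flank) in 7-week-old female athymic NCr-nu/nu mice, treated from tumor size ≥2×2×2 mm. Dosing i.v. (tail vein) three times weekly for 3 weeks in 2.25% P-123/PBS. Mice killed 2 h after the last dose; tumors excised and weighed. 13–15 mice/group; Mann-Whitney test against vehicle.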

Mus musculus [8] = experiment: Induction of JNK phosphorylation in human NCI-H1703 cells xenografted NCr nu/nu Charles river mouse tumor at 8 umol/kg, iv administered 3 times a week for 3 weeks by immunohistochemical analysis; type: functional, organism-based
How it was run: (§2)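 H1703 xenografts in female athymic NCr-nu/nu mice, dosed i.v. three times weekly for 3 weeks in 2.25% P-123/PBS. Tumors taken 2 h after the last dose were immunostained for phospho-SAPK/JNK and ATF3. Intensity graded negative, very weak, weak, moderate or strong.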

NCI-H1703 [9] = experiment: Antitumor activity against human NCI-H1703 cells xenografted in NCr nu/nu Charles river mouse assessed as tissue death in tumor at 8 umol/kg, iv administered 3 times a week for 3 weeks by H and E staining method relative to control; type: functional, organism-based
How it was run: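 Female athymic NCr-nu/nu mice, 7 weeks old, received 5×10^6 H1703 cells s.c. in the flank. Once tumors reached ≥2×2×2 mm, dosing was i.v. by tail vein three times weekly for 3 weeks in 2.25% P-123/PBS vehicle. Tumors excised 2 h after the last dose, H&E stained, and scored for areas of cell death against vehicle controls.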

NCI-H1703 [10] = experiment: Induction of apoptosis in human NCI-H1703 cells assessed as PARP cleavage after 1 to 6 hrs by Western blot analysis; type: functional, cell-based
NCI-H1703 [11] = experiment: Induction of apoptosis in human NCI-H1703 cells assessed as caspase 7 activation after 1 to 6 hrs by Western blot analysis; type: functional, cell-based
[12] = Activation of JNK phosphorylation in human NCI-H1703 cells assessed as increase in ATF3 protein level at 1 uM by Western blot analysis; type: cell-based
NCI-H1703 [13] = experiment: Induction of apoptosis in human NCI-H1703 cells assessed as caspase 3 activation after 1 to 6 hrs by Western blot analysis; type: functional, cell-based
Mus musculus [14] = experiment: Toxicity in human NCI-H1703 cells xenografted athymic NCr nu/nu Charles river mouse assessed as change in body weight at 8 umol/kg, iv administered 3 times a week for 3 weeks (reference value: 22.2 +/- 0.4g); type: organism-based; conditions: in vivo, 504 h
How it was run: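 Xenografted female athymic NCr-nu/nu mice (H1703, 5×10^6 cells s.c.) dosed i.v. three times weekly for 3 weeks in 2.25% P-123/PBS vehicle. Body weights recorded before each injection and compared with vehicle-treated controls at start and end.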

Mus musculus [15] = experiment: Induction of JNK phosphorylation in human NCI-H1703 cells xenografted NCr nu/nu Charles river mouse tumor assessed as increase in ATF3 protein level at 8 umol/kg, iv administered 3 times a week for 3 weeks by immunohistochemical analysis; type: functional, organism-based; how it was run: as §2

Compound | t1/2 [1] | IC50 (NCI-H2122) | IC50 (NCI-H441) | IC50 [2] | IC50 [3] | IC50 (NCI-H1703 [4]) | Activity [5] | Activity [6] | growth inhibition (GI) (NCI-H1703 [7]) | Activity (Mus musculus [8]) | Activity (NCI-H1703 [9]) | Activity (NCI-H1703 [10]) | Activity (NCI-H1703 [11]) | Activity [12] | Activity (NCI-H1703 [13]) | Activity (Mus musculus [14]) | Activity (Mus musculus [15])
CCOC(=O)N1CCCN(/[N+]([O-])=N/Oc2cc(C)c([N+](=O)[O-])cc2[N+](=O)[O-])CC1 | 25.7 min | 10 µM | 2.02 µM | 3 µM | > 10 µM | 1.66 µM | inactive |  |  |  |  |  |  |  |  |  | 
CCOC(=O)N1CCN(/[N+]([O-])=N/Oc2cc(C)c([N+](=O)[O-])cc2[N+](=O)[O-])CC1 | 71.5 min | 7 µM | 1.61 µM | 1.86 µM | > 10 µM | 0.97 µM | inactive | inactive | inactive | inactive | inactive | inactive | inactive | inactive | inactive | 24.5 g | inactive
